# Experimental data published in ChEMBL document CHEMBL1671826, “Effect of Inhibiting Histone Deacetylase with Short-Chain Carboxylic Acids and Their Hydroxamic Acid Analogs on Vertebrate Development and Neuronal Chromatin” (ACS Med Chem Lett, 2011).
# Calls of active or inactive are those of the source. The rule behind the calls is not given here.
# How the values were obtained:
# [1] = target: Histone deacetylase 1 (Homo sapiens, UniProt Q13547); assay: Inhibition of human recombinant HDAC1
# In short: (§1)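 Recombinant HDAC isoforms incubated with acetyl-lysine tripeptide–AMC substrate (mimics histone H4 K12), or trifluoroacetyl-lysine-AMC for class IIa enzymes, each substrate at its Km; trypsin cleavage of deacetylated product releases fluorescent AMC. IC50 from two experiments in duplicate, mean ± SD.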
# [2] = target: Histone deacetylase 2 (Homo sapiens, UniProt Q92769); assay: Inhibition of human recombinant HDAC2; in short: as §1
# [3] = target: Histone deacetylase 3 (Homo sapiens, UniProt O15379); assay: Inhibition of human recombinant HDAC3; in short: as §1
# [4] = target: T1, Histone deacetylase 8 (Homo sapiens, UniProt Q9BY41); assay: Inhibition of human recombinant HDAC8; in short: as §1
# T1 sequence (Q9BY41 whole entry): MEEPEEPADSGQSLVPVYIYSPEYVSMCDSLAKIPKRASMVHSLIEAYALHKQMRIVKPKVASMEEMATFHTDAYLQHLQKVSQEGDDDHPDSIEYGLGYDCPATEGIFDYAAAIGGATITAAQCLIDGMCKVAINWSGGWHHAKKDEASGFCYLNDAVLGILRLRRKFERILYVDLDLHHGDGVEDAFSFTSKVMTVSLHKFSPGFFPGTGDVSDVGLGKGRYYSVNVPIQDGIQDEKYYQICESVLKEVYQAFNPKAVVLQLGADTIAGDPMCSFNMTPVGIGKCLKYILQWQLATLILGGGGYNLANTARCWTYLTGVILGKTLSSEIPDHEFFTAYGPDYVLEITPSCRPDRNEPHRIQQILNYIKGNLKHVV
# [5] = target: Histone deacetylase 4 (Homo sapiens, UniProt P56524); assay: Inhibition of human recombinant HDAC4; in short: as §1
# [6] = target: Histone deacetylase 5 (Homo sapiens, UniProt Q9UQL6); assay: Inhibition of human recombinant HDAC5; in short: as §1
# [7] = target: Histone deacetylase 9 (Homo sapiens, UniProt Q9UKV0); assay: Inhibition of human recombinant HDAC9; in short: as §1
# [8] = target: T2, Protein deacetylase HDAC6 (Homo sapiens, UniProt Q9UBN7); assay: Inhibition of human recombinant HDAC6; in short: as §1
# T2 sequence (Q9UBN7 whole entry): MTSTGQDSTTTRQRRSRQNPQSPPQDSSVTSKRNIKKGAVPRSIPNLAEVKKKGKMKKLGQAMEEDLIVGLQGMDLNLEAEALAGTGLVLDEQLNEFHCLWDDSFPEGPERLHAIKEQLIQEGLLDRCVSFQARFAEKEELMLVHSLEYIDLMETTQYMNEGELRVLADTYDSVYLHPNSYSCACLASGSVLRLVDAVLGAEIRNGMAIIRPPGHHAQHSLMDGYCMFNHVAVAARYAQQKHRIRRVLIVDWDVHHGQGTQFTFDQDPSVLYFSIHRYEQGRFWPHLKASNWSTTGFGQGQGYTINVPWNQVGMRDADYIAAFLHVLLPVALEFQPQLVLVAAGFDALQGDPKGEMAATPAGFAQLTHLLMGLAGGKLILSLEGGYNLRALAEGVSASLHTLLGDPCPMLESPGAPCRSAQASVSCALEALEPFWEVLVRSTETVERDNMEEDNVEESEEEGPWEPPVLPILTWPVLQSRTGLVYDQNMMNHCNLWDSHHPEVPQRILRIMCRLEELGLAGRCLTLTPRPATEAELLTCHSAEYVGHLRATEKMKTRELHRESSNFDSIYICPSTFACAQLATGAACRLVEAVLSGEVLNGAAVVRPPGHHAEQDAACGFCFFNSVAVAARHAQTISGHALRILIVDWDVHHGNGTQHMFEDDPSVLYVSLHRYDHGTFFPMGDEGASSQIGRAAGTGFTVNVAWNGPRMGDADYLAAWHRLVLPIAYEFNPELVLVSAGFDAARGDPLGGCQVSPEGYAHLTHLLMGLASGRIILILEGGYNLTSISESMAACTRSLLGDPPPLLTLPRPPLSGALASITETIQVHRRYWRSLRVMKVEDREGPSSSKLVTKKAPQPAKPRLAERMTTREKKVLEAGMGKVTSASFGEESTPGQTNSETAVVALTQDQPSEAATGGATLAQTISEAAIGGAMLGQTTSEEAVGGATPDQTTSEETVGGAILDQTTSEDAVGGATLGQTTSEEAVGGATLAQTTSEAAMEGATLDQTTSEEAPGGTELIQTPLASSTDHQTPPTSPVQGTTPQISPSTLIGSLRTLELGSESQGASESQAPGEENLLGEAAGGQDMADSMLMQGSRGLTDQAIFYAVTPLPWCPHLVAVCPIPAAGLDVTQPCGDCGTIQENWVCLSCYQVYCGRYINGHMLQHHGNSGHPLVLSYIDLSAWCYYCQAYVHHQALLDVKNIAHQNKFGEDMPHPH
# [9] = target: T3, Protein deacetylase HDAC6 (Homo sapiens) (UniProt Q9UBN7); assay: Inhibition of HDAC6 in human HeLa cells assessed as acetylation of tubulin after 24 hrs by immunofluorescence assay; type: cell-based
# T3 sequence (whole entry): T2 sequence (Q9UBN7 whole entry)
# In short: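 HeLa cells treated 24 h at the indicated doses; tubulin acetylation quantified by immunofluorescence.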
# [10] = species: Xenopus laevis; assay: Induction of developmental deffects in frog embryos assessed as loss of anterior structures at 2 mM after 18 hrs; type: organism-based; details: in vivo, 2000 µM
# In short: (§2)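 Xenopus laevis embryos exposed in the whole-organism development assay at 2 mM and scored morphologically for loss of anterior structures, shortened anterior–posterior axis, and heart looping and pigment defects; compared with untreated embryos.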
# [11] = species: Xenopus laevis; assay: Induction of developmental deffects in frog embryos assessed as shortening of anterior-posterior axis at 2 mM after 18 hrs; type: organism-based; details: in vivo, 2000 µM; in short: as §2
# [12] = species: Xenopus laevis; assay: Induction of developmental deffects in frog embryos assessed as heart looping and pigment deffects at 2 mM after 18 hrs; type: organism-based; details: in vivo, 2000 µM; in short: as §2
# [13] = species: Xenopus laevis; assay: Induction of tubulin acetylation in frog embryos at 2 mM after 18 hrs Western blotting
# In short: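 Frog embryos treated from stage 18 (end of neurulation) through tailbud stages (32) for 18 h at the indicated concentrations; acetylated tubulin detected by Western blot.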
# [14] = species: Xenopus laevis; assay: Induction of histone H3 acetylation in frog embryos at 2 mM after 2 hrs Western blotting
# In short: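 Frog embryos treated from completion of neurulation (stage 18) into tailbud stages for 2 h at the indicated concentrations; histone acetylation read by Western blot.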
# [15] = target: T4, Protein deacetylase HDAC6 (Mus musculus) (UniProt Q9Z2V5); assay: Inhibition of HDAC6 in mouse primary forebrain neurons assessed as acetylation of tubulin at 92.5 uM after 24 hrs by immunofluorescence assay
# T4 sequence (whole entry): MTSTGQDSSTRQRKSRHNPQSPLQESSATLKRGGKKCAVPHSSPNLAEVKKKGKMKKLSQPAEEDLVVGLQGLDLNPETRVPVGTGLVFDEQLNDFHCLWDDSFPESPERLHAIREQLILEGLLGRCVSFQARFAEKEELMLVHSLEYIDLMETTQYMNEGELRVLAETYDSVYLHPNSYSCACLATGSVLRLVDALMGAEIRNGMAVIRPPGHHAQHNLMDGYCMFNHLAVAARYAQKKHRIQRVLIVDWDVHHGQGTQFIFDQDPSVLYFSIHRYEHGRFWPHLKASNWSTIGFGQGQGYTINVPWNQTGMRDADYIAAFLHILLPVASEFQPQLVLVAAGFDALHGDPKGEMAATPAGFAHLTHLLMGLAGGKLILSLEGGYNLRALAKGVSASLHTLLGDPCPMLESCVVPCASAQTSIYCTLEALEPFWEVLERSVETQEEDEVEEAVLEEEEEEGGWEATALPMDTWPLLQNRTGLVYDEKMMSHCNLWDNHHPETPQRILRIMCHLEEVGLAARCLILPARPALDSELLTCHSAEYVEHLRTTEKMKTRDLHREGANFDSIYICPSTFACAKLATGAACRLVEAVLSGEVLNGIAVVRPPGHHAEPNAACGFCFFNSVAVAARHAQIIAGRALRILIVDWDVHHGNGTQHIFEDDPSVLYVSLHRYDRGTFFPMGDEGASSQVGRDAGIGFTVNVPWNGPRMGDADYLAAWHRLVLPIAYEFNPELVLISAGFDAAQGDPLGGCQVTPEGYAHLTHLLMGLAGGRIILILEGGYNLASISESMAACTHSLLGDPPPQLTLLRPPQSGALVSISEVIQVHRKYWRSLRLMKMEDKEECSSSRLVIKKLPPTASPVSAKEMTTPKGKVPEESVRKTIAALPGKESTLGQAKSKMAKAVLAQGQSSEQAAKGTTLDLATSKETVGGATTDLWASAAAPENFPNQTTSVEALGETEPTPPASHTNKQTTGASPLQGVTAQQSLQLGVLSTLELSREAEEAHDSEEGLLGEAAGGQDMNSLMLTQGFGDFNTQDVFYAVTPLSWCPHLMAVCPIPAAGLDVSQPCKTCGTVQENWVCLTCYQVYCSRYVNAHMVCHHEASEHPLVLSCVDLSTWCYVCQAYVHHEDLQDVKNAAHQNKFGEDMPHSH
# In short: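 Primary mouse forebrain cultures treated 24 h at a single concentration; tubulin acetylation measured by immunofluorescence.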
# [16] = species: Mus musculus; assay: Inhibition of HDAC in mouse primary forebrain neurons assessed as acetylation of histone H3 lysine 9 at 92.5 uM after 24 hrs by immunofluorescence assay
# [17] = target: T5, Histone deacetylase 7 (Homo sapiens, UniProt Q8WUI4); assay: Inhibition of human recombinant HDAC7
# T5 sequence (Q8WUI4 whole entry): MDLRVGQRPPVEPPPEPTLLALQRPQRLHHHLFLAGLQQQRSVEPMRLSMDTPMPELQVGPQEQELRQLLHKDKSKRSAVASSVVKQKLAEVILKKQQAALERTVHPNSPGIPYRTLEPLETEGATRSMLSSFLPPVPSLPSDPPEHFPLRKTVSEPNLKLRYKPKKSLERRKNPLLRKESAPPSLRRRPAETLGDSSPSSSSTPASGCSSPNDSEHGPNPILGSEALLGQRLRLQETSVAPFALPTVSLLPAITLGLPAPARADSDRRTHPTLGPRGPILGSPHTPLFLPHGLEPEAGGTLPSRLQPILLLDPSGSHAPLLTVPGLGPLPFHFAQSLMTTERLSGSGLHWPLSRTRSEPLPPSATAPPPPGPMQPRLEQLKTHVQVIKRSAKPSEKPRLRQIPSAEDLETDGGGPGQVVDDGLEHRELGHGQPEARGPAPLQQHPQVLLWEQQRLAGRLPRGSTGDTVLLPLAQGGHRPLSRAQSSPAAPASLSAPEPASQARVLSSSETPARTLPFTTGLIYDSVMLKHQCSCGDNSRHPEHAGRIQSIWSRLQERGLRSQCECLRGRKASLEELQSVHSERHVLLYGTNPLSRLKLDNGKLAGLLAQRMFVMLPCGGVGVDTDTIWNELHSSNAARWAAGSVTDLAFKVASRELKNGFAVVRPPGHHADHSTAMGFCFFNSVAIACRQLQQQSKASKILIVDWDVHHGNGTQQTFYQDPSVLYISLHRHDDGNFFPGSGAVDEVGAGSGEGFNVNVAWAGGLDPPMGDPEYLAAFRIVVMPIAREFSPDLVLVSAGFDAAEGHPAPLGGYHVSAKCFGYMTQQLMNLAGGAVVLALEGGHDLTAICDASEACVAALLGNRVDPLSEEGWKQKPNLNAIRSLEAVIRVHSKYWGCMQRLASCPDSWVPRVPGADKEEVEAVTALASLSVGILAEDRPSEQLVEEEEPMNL
# Chain of Histone deacetylase 1 (Q13547 whole entry, canonical isoform): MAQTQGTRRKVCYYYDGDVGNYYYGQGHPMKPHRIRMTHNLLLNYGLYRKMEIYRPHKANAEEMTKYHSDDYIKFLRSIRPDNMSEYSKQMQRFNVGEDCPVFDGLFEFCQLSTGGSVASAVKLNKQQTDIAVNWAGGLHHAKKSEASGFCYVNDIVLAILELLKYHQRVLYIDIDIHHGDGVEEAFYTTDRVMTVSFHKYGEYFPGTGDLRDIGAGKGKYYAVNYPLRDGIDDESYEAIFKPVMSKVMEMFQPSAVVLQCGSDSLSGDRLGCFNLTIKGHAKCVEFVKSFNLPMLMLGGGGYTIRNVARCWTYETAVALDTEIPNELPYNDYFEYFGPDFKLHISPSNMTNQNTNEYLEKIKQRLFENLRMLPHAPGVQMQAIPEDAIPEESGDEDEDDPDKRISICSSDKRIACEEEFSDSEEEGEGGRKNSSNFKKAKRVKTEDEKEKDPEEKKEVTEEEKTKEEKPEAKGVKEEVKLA
# Chain of Histone deacetylase 9 (Q9UKV0 whole entry): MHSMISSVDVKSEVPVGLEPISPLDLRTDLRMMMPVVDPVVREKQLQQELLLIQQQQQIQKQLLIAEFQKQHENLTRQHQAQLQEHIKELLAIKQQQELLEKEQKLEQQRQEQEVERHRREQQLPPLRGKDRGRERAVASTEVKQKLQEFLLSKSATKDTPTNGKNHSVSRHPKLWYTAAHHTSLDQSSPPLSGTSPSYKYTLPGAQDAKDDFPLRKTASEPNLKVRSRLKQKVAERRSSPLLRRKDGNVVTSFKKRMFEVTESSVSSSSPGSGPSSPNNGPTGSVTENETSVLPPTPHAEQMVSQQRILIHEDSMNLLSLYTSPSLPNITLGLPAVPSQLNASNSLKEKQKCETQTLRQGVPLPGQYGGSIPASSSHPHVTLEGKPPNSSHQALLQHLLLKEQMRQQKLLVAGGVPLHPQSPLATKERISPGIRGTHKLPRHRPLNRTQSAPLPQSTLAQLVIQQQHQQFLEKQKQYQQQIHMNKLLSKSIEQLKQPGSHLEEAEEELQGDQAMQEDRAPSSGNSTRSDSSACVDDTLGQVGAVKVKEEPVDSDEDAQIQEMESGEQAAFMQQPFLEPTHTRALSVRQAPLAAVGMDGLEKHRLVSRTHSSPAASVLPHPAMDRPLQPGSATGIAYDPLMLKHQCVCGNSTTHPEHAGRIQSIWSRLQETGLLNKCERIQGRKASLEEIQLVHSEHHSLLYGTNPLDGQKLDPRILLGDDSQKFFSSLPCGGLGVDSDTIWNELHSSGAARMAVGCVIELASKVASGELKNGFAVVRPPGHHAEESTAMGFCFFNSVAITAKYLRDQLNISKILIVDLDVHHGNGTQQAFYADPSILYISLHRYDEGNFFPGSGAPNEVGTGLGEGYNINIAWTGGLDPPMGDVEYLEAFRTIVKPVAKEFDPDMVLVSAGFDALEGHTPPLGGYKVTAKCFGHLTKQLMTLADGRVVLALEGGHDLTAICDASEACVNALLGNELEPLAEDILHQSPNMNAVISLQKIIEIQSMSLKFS
# Chain of Histone deacetylase 2 (Q92769 whole entry): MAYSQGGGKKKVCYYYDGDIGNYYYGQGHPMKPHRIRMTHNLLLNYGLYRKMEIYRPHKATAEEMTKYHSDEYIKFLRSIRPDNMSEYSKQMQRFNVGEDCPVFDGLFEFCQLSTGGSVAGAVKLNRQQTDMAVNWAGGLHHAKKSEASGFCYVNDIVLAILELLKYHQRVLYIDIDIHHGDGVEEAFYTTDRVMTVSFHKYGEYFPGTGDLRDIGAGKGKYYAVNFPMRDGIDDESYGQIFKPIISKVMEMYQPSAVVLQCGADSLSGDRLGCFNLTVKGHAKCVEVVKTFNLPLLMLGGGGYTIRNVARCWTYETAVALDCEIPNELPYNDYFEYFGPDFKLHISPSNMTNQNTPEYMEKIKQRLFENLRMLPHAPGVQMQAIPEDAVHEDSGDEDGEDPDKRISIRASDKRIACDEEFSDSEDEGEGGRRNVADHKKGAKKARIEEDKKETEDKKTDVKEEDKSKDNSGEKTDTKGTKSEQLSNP
# Chain of Histone deacetylase 4 (P56524 whole entry): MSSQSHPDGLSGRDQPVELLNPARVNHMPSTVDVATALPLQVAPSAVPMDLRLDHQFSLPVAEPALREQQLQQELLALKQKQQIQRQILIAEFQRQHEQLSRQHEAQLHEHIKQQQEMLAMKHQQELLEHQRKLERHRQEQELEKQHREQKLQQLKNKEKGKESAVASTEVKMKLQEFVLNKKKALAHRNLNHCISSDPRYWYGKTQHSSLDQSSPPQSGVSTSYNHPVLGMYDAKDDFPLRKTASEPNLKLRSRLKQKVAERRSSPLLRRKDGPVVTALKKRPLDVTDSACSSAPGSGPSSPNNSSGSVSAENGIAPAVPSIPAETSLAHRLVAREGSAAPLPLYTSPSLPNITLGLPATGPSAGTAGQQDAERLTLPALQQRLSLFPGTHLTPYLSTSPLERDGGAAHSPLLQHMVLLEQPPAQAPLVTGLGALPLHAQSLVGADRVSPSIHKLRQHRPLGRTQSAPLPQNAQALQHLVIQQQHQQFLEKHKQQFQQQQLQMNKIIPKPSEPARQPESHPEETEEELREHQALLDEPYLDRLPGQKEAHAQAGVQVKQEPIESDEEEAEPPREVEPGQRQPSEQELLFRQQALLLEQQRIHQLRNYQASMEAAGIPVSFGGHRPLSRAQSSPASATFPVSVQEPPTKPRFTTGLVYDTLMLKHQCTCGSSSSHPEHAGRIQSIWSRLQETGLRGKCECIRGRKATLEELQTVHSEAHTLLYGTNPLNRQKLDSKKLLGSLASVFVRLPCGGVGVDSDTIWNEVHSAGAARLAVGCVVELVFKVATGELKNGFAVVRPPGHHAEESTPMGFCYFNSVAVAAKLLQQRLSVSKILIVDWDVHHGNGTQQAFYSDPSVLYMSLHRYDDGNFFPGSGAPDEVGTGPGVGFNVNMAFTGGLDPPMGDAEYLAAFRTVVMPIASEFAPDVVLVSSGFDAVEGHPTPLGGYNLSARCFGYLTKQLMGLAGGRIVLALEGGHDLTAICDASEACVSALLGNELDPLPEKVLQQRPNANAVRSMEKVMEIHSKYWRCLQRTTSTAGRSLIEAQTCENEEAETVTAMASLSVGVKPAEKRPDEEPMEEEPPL
# Chain of Histone deacetylase 5 (Q9UQL6 whole entry): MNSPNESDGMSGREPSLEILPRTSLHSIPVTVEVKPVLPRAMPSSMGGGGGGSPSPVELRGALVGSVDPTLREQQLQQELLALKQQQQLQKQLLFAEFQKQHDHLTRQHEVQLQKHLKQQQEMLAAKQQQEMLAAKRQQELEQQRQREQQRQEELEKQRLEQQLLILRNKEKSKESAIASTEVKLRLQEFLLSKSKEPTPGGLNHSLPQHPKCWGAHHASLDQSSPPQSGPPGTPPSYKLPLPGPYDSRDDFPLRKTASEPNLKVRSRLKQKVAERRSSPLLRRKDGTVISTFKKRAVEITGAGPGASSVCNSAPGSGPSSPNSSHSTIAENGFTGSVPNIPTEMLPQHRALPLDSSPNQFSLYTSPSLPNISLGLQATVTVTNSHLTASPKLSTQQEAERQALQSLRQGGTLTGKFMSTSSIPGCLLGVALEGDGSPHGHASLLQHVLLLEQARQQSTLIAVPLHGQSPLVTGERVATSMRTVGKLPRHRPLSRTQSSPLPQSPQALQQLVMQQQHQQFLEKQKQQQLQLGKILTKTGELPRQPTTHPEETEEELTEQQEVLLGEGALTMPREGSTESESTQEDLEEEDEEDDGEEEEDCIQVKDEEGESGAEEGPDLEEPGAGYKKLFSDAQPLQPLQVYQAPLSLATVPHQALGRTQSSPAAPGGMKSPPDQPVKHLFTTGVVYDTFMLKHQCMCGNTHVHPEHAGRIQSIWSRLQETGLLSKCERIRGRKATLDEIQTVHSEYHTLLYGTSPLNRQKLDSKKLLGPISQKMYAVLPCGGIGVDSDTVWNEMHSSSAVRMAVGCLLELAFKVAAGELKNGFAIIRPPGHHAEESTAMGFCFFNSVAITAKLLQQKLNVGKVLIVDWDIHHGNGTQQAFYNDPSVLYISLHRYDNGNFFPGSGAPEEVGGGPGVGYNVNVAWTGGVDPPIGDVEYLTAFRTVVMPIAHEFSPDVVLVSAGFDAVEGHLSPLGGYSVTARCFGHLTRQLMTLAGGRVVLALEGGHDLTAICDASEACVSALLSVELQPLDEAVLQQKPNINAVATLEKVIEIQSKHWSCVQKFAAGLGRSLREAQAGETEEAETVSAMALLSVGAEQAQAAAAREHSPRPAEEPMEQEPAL
# Chain of Histone deacetylase 3 (O15379 whole entry): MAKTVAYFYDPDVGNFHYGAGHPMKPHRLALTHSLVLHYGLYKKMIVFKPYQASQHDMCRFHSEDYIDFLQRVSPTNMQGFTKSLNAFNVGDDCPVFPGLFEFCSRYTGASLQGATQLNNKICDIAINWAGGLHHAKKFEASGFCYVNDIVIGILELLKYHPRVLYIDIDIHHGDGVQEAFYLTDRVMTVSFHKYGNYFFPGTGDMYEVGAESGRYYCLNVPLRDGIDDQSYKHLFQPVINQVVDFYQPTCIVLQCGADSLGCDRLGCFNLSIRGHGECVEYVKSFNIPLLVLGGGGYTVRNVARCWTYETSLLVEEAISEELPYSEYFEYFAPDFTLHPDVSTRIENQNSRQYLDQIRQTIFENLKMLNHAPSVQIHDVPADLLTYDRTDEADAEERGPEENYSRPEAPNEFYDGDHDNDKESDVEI
IC50 [1] [µM],IC50 [2] [µM],IC50 [3] [µM],IC50 [4] [µM],IC50 [5] [µM],IC50 [6] [µM],IC50 [7] [µM],IC50 [8] [µM],inhibition [9],Activity [13],Activity [14],inhibition [15],inhibition [16],IC50 [17] [µM],SMILES,Activity [10],Activity [11],Activity [12]
560,680,340,39,170,37,91,16,Active,Active,inactive,Active,inactive,–,CCCC(CCC)C(=O)NO [VALPROPYLHYDROXAMIC ACID],Non-toxic,Non-toxic,Non-toxic
39,–,–,–,> 2000,> 2000,> 2000,> 2000,inactive,–,–,–,inactive,> 2000,CCCC(CCC)C(=O)O [VALPROIC ACID],Toxic,Toxic,Toxic
–,–,–,93,> 2000,> 2000,> 2000,–,inactive,–,–,Active,inactive,> 2000,O=C(O)CCCc1ccccc1,–,–,–
7,9,10,26,> 2000,360,> 2000,2,Active,–,–,–,Active,> 1000,CCCC(=O)NO [BUTYRYLHYDROXAMIC ACID],–,–,–
–,0.6,–,4,140,25,430,0.5,Active,–,–,–,Active,–,O=C(CCCc1ccccc1)NO [PHENYLBUTYRYLHYDROXAMIC ACID],–,–,–

SMILES,IC50 [1] [µM],IC50 [2] [µM],IC50 [3] [µM],IC50 [4] [µM],IC50 [5] [µM],IC50 [6] [µM],IC50 [7] [µM],IC50 [8] [µM],inhibition [9],Activity [13],Activity [14],inhibition [15],inhibition [16],IC50 [17] [µM],Activity [10],Activity [11],Activity [12]
CCCC(=O)O [BUTYRIC ACID],16,12,9,15,> 2000,> 2000,> 2000,> 2000,inactive,–,–,–,inactive,> 2000,–,–,–
